# Results reported in ChEMBL document CHEMBL4364301 (Eur J Med Chem, 2019).
# Legend:
# Format in all cases: functional
# DU-145 = test: Antiproliferative activity against human DU145 cells assessed as reduction in cell growth incubated for 96 hrs by propidium iodide based 2D monolayer assay; settings: for IC50: DU-145, 96 h
# In short: (§1)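 After 24 h recovery, compound in medium or medium alone (control wells) was added at 10 half-log concentrations from 0.0032 to 100 µM, in triplicate, with at most 0.3% DMSO. After 96 h, wells were PBS-washed, stained with 7 µg/ml PI and 0.1% Triton X-100, and fluorescence read at 530/620 nm. IC50 came from a 4-parameter fit, geometric mean.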
# CWR22R = test: Antiproliferative activity against human 22Rv1 cells assessed as reduction in cell growth incubated for 96 hrs by propidium iodide based 2D monolayer assay; settings: for IC50: 22Rv1, 96 h; in short: as §1
# LNCaP = test: Antiproliferative activity against human LNCAP cells assessed as reduction in cell growth incubated for 96 hrs by propidium iodide based 2D monolayer assay; in short: as §1
# VCaP = test: Antiproliferative activity against human VCaP cells assessed as reduction in cell growth incubated for 96 hrs by propidium iodide based 2D monolayer assay
# In short: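 VCaP cells in RPMI 1640 with 10% FCS at 37 °C, 5% CO2, seeded 4,000–20,000 cells/well and left 24 h before dosing. Compounds from DMSO stocks were diluted in half-log steps in medium, 10 concentrations 0.0032–100 μM, triplicate wells, max 0.3% DMSO. After 96 h, cells were washed, stained with 7 μg/ml propidium iodide plus 0.1% Triton X-100 for 1–2 h at room temperature, and fluorescence read at ex 530/em 620 nm.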
compound,measurement,setting,value
CC(O)(CS(=O)(=O)c1ccc(F)cc1)C(=O)Nc1cccc(S(F)(F)(F)(F)F)c1 (racemic),IC50,DU-145,48.8 µM
same,IC50,CWR22R,38.9 µM
same,IC50,LNCaP,32.6 µM
same,IC50,VCaP,37.9 µM
CC(O)(COc1cccc(C(F)(F)C(F)(F)F)c1)C(=O)Nc1cc(C(F)(F)F)cc(C(F)(F)F)c1 (racemic),IC50,DU-145,8.5 µM
same,IC50,CWR22R,4.1 µM
same,IC50,LNCaP,4.4 µM
same,IC50,VCaP,9.5 µM
CC(O)(CS(=O)(=O)c1ccccc1OC(F)(F)F)C(=O)Nc1ccc(S(F)(F)(F)(F)F)cc1 (racemic),IC50,DU-145,19.5 µM
same,IC50,CWR22R,16 µM
same,IC50,LNCaP,12.7 µM
same,IC50,VCaP,19.9 µM
CC(O)(COc1cccc(C(F)(F)C(F)(F)F)c1)C(=O)Nc1ccc(C(F)(F)F)cc1 (racemic),IC50,DU-145,7.6 µM
same,IC50,CWR22R,3.6 µM
same,IC50,LNCaP,3.9 µM
same,IC50,VCaP,8.1 µM
CC(O)(CS(=O)(=O)c1ccc(OC(F)(F)F)cc1)C(=O)Nc1cccc(S(F)(F)(F)(F)F)c1 (racemic),IC50,DU-145,35.6 µM
same,IC50,CWR22R,31.2 µM
same,IC50,LNCaP,10.7 µM
same,IC50,VCaP,15.1 µM
CC(O)(CS(=O)(=O)c1cccc(C(F)(F)F)c1)C(=O)Nc1cccc(S(F)(F)(F)(F)F)c1 (racemic),IC50,DU-145,37.3 µM
same,IC50,CWR22R,24.6 µM
same,IC50,LNCaP,21.8 µM
same,IC50,VCaP,35.5 µM
CC(O)(CS(=O)(=O)c1ccc(S(F)(F)(F)(F)F)cc1)C(=O)Nc1cccc(S(F)(F)(F)(F)F)c1 (racemic),IC50,DU-145,17.4 µM
same,IC50,CWR22R,12.3 µM
same,IC50,LNCaP,11.7 µM
same,IC50,VCaP,17.2 µM
CC(O)(CS(=O)(=O)c1cc(C(F)(F)F)cc(C(F)(F)F)c1)C(=O)Nc1cccc(S(F)(F)(F)(F)F)c1 (racemic),IC50,DU-145,13.7 µM
same,IC50,CWR22R,9.3 µM
same,IC50,LNCaP,9.7 µM
same,IC50,VCaP,10.4 µM
CC(O)(CS(=O)(=O)c1ccccc1C(F)(F)F)C(=O)Nc1cccc(S(F)(F)(F)(F)F)c1 (racemic),IC50,DU-145,27.3 µM
same,IC50,CWR22R,27.7 µM
same,IC50,LNCaP,24.9 µM
same,IC50,VCaP,40.8 µM
CC(O)(CS(=O)(=O)c1ccc(OC(F)(F)F)cc1)C(=O)Nc1ccc(S(F)(F)(F)(F)F)cc1 (racemic),IC50,DU-145,39.3 µM
same,IC50,CWR22R,51.9 µM
same,IC50,LNCaP,92.8 µM
same,IC50,VCaP,95.8 µM
CC(O)(CS(=O)(=O)c1cc(C(F)(F)F)cc(C(F)(F)F)c1)C(=O)Nc1ccc(S(F)(F)(F)(F)F)cc1 (racemic),IC50,DU-145,24.4 µM
same,IC50,CWR22R,12.7 µM
same,IC50,LNCaP,13.3 µM
same,IC50,VCaP,15.8 µM
CC(O)(COc1cc(C(F)(F)F)cc(C(F)(F)F)c1)C(=O)Nc1cccc(C(F)(F)C(F)(F)F)c1 (racemic),IC50,DU-145,9.8 µM
same,IC50,CWR22R,4.5 µM
same,IC50,LNCaP,4.7 µM
same,IC50,VCaP,8 µM
CC(O)(CS(=O)(=O)c1cccc(S(F)(F)(F)(F)F)c1)C(=O)Nc1cccc(S(F)(F)(F)(F)F)c1 (racemic),IC50,DU-145,29.4 µM
same,IC50,CWR22R,15.4 µM
same,IC50,LNCaP,11.7 µM
same,IC50,VCaP,19 µM
CC(O)(CS(=O)(=O)c1cccc(OC(F)(F)F)c1)C(=O)Nc1ccc(S(F)(F)(F)(F)F)cc1 (racemic),IC50,DU-145,26.5 µM
same,IC50,CWR22R,22.4 µM
same,IC50,LNCaP,21.7 µM
same,IC50,VCaP,23.7 µM
CC(O)(CS(=O)(=O)c1cccc(OC(F)(F)F)c1)C(=O)Nc1cccc(S(F)(F)(F)(F)F)c1 (racemic),IC50,DU-145,31.5 µM
same,IC50,CWR22R,20.1 µM
same,IC50,LNCaP,15.1 µM
same,IC50,VCaP,20.2 µM
CC(O)(CS(=O)(=O)c1ccccc1OC(F)(F)F)C(=O)Nc1cccc(S(F)(F)(F)(F)F)c1 (racemic),IC50,DU-145,29.1 µM
same,IC50,CWR22R,17.1 µM
same,IC50,LNCaP,9 µM
same,IC50,VCaP,13.9 µM
CC(O)(CS(=O)(=O)c1ccc(F)cc1)C(=O)Nc1ccc(C#N)c(C(F)(F)F)c1 (racemic) [BICALUTAMIDE],Activity,DU-145,Dose-dependent effect
same,Activity,CWR22R,Dose-dependent effect
same,Activity,LNCaP,Dose-dependent effect
same,Activity,VCaP,Dose-dependent effect
